Experimental data published in ChEMBL document CHEMBL1148951, “New macrolides from the sponge Chondrosia corticata” (2004).
Values after ≈ are worked out from the molar mass of the structure shown.

Columns and labels:
Assay type in all cases: functional
K562 = experiment: Cytotoxicity against human K562 cells by MTT assay; settings: read-out: LC50 (the source's name)
Candida albicans = experiment: Antifungal activity against Candida albicans at 2 ug/disk by paper disk method; settings: read-out: IZ
In short: (§1)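 Paper disk diffusion assay with 2 µg of compound loaded per disk. The read-out is the diameter of the clear zone around the disk.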

Aspergillus niger = experiment: Antifungal activity against Aspergillus niger at 2 ug/disk by paper disk method; settings: read-out: IZ; in short: as §1

`COC(=O)c1coc(/C=C/CCC(C)C(CC(OC)C(C)CCC(=O)C(C)C(C/C=C/N(C)C=O)OC)OC(=O)CC(O)C/C=C/C(=O)C(C)C(OC)c2coc(C(N)=O)n2)n1` (stereo not drawn) [HALISHIGAMIDE D] gave a CC50 (K562) of 92 µg/mL (≈ 105 µM).

In the case of `COC(CC1OC(=O)CC(O)CC(O)CC(=O)C(C)C(OC)c2coc(n2)-c2coc(n2)-c2coc(n2)/C=C/CCC1C)C(C)CCC(=O)C(C)C(C/C=C/N(C)C=O)OC` (stereo not drawn) [JASPISAMIDE A], the CC50 (K562) is reported as 0.31 µg/mL (≈ 0.363 µM), the zone of inhibition at 2 µg/disc (Candida albicans) is reported as 18 mm and the zone of inhibition at 2 µg/disc (Aspergillus niger) is reported as 10 mm.

With `COC(CC1OC(=O)CC(O)C/C=C/C(=O)C(C)C(OC)c2coc(n2)-c2coc(n2)-c2coc(n2)/C=C/CCC1C)C(C)CCC(=O)C(C)C(C/C=C/N(C)C=O)OC` (stereo not drawn) [HALICHONDRAMIDE] the CC50 (K562) was 0.19 µg/mL (≈ 0.227 µM), the zone of inhibition at 2 µg/disc (Candida albicans) was 18 mm and the zone of inhibition at 2 µg/disc (Aspergillus niger) was 21 mm.

With `COC(CC1OC(=O)CC(O)/C=C/CC(=O)C(C)C(OC)c2coc(n2)-c2coc(n2)-c2coc(n2)/C=C/CCC1C)C(C)CCC(=O)C(C)C(C/C=C/N(C)C=O)OC` (stereo not drawn) [NEOHALICHONDRAMIDE] the CC50 (K562) was 0.38 µg/mL (≈ 0.454 µM), the zone of inhibition at 2 µg/disc (Candida albicans) was 20 mm and the zone of inhibition at 2 µg/disc (Aspergillus niger) was 15 mm.

With `COC(=O)c1nc(-c2nc(C(OC)C(C)C(=O)/C=C/CC(O)CC(=O)OC(CC(OC)C(C)CCC(=O)C(C)C(C/C=C/N(C)C=O)OC)C(C)CC/C=C/C(N)=O)co2)co1` (stereo not drawn) [SECOHALICHONDRAMIDE] the CC50 (K562) was greater than 500 µg/mL and the zone of inhibition at 2 µg/disc (Candida albicans) was 15 mm.

`COC(CC1OC(=O)CC(O)C/C=C\C(=O)C(C)C(OC)c2coc(n2)-c2coc(n2)-c2coc(n2)/C=C\CCC1C)C(C)CCC(=O)C(C)C(C/C=C/N(C)C=O)OC` (stereo not drawn) showed a CC50 (K562) of 0.9 µg/mL (≈ 1.08 µM), a zone of inhibition at 2 µg/disc (Candida albicans) of 10 mm and a zone of inhibition at 2 µg/disc (Aspergillus niger) of 10 mm.

With `COC(CC1OC(=O)CC(O)CCCC(=O)C(C)C(OC)c2coc(n2)-c2coc(n2)-c2coc(n2)/C=C/CCC1C)C(C)CCC(=O)C(C)C(C/C=C/N(C)C=O)OC` (stereo not drawn) [DIHYDROHALICHONDRAMIDE] the CC50 (K562) was 0.32 µg/mL (≈ 0.381 µM), the zone of inhibition at 2 µg/disc (Candida albicans) was 19 mm and the zone of inhibition at 2 µg/disc (Aspergillus niger) was 11 mm.
